Values after ≈ are worked out from the molar mass of the structure shown. Active and inactive are the calls of the source. The rule behind the calls is not given here.
Key:
Staphylococcus aureus [1] = assay: Bactericidal activity against Staphylococcus aureus E19977 assessed as log reduction in cfu at 0.5 mg/liter after 24 hrs by time-kill study; type: functional, organism-based
Summary of the method: (§1)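 In vitro kinetic model simulating antibiotic elimination without inoculum change. Exponential-phase E19977 was added at a final 10^6.3 CFU/ml. Starting drug concentration matched the human free peak, with the human half-life simulated. Samples were plated on 5% blood agar at 0, 2, 4, 6, 8, 12 and 24 h, with growth controls in each run. Results are shown as mean and range, n = 2.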

Staphylococcus aureus [2] = assay: Antibacterial activity against Staphylococcus aureus E19977 infected in NMRI mouse assessed as log reduction in extracellular bacterial cfu in peritoneum at 1 mg/kg, sc administered 2 hrs after infection measured after 4 hrs; type: functional, organism-based; design: dose 1 mg/kg
Summary of the method: (§2)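 Female NMRI mice (25–30 g) were infected i.p. with 0.5 ml of 10^7.7 CFU/ml in 5% mucin. […] Pooled washes were split into total, extracellular and intracellular fractions by 300 × g spin, lysostaphin, HBSS washes and water lysis. Counts were compared with untreated mice.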

Staphylococcus aureus [3] = assay: Bactericidal activity against Staphylococcus aureus E19977 assessed as log reduction in cfu at 20 mg/liter after 24 hrs by time-kill study; type: functional, organism-based; summary of the method: as §1
Staphylococcus aureus [4] = assay: Antibacterial activity against Staphylococcus aureus E19977 by Etest; type: functional
Staphylococcus aureus [5] = assay: Bactericidal activity against Staphylococcus aureus E19977 assessed as log reduction in cfu at 1.5 mg/liter after 24 hrs by time-kill study; type: functional, organism-based; summary of the method: as §1
[6] = Cmax in human at 1000 mg, po; type: ADME, organism-based; design: dose 1000 mg, route oral; conditions: in vivo
Staphylococcus aureus [7] = assay: Antibacterial activity against Staphylococcus aureus E19977 infected in NMRI mouse assessed as log reduction in intracellular bacterial cfu in peritoneum at 1 mg/kg, sc administered 2 hrs after infection measured after 4 hrs; type: functional, organism-based; design: dose 1 mg/kg; summary of the method: as §2
Serum [8] = assay: Protein binding in human serum at 1000 mg, po; type: ADME, organism-based; conditions: in vivo
[9] = Half life in human at 1000 mg, po; type: ADME, organism-based; conditions: in vivo
Staphylococcus aureus [10] = assay: Bactericidal activity against Staphylococcus aureus E19977 assessed as log reduction in cfu at 9 mg/liter after 24 hrs by time-kill study; type: functional, organism-based; summary of the method: as §1
Staphylococcus aureus [11] = assay: Bacteriostatic activity against Staphylococcus aureus E19977 assessed as log reduction in cfu at 0.5 mg/liter upto 8 hrs by time-kill study; type: functional, organism-based
Staphylococcus aureus [12] = assay: Antibacterial activity against Staphylococcus aureus E19977 infected in NMRI mouse assessed as log reduction in bacterial cfu in peritoneum at 1 mg/kg, sc administered 2 hrs after infection measured after 4 hrs; type: functional, organism-based; design: dose 1 mg/kg; summary of the method: as §2
Staphylococcus aureus [13] = assay: Bactericidal activity against Staphylococcus aureus E19977 assessed as log reduction in cfu at 2 mg/liter after 24 hrs by time-kill study; type: functional, organism-based; summary of the method: as §1
[14] = Cmax in human at 1000 mg, im; type: ADME, organism-based; design: dose 1000 mg, route […]; conditions: in vivo
Staphylococcus aureus [15] = assay: Bactericidal activity against Staphylococcus aureus E19977 assessed as log reduction in cfu at 20 mg/liter upto 24 hrs by time-kill study; type: functional
Summary of the method: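 In vitro kinetic model: exponential-phase bacteria at a final 10^6.3 CFU/ml were exposed to a starting concentration set to the human free peak level. Elimination followed the simulated human half-life. Samples were taken at 0, 2, 4, 6, 8, 12 and 24 h and counted on 5% blood agar (detection limit 25 CFU/ml). Growth controls were included; n = 2.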

Serum [16] = assay: Protein binding in human serum at 1000 mg, im; type: ADME, cell-free
Staphylococcus aureus [17] = assay: Bactericidal activity against Staphylococcus aureus E19977 assessed as log reduction in cfu at 2 mg/liter upto 24 hrs by time-kill study; type: functional
Summary of the method: (§3)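 Clinical bacteremia isolate (penicillin-resistant, methicillin-susceptible). Exponential-phase bacteria were placed in an in vitro kinetic model that simulates drug elimination without changing the inoculum. The starting drug level matched the human free peak serum concentration after a single dose, with simulated human elimination half-life. Samples were taken at 0, 2, 4, 6, 8, 12 and 24 h, with growth controls in each run.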

Staphylococcus aureus [18] = assay: Antibacterial activity against Staphylococcus aureus E19977 infected in NMRI mouse assessed as log reduction in intracellular bacterial cfu in peritoneum at 200 mg/kg, sc administered 2 hrs after infection measured after 4 hrs; type: functional, organism-based; design: dose 200 mg/kg
Summary of the method: (§4)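 Dose–response in i.p.-infected NMRI mice (mucin adjuvant). Single doses of 200, 60, 30, 20 or 10 mg/kg were given 2 h after inoculation, with 4–16 mice per group. Peritoneal wash was sampled 4 h later and split by lysostaphin/centrifugation into total, extra- and intracellular counts, then expressed as Δlog10 CFU/ml against log dose. Vehicle controls were plotted as 0.3 mg/kg. Hill fit (variable slope); static dose interpolated.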

[19] = Half life in human at 1000 mg, im; type: ADME, organism-based; conditions: in vivo
Staphylococcus aureus [20] = assay: Antibacterial activity against Staphylococcus aureus E19977 infected in NMRI mouse assessed as log reduction in extracellular bacterial cfu in peritoneum at 200 mg/kg, sc administered 2 hrs after infection measured after 4 hrs; type: functional, organism-based; design: dose 200 mg/kg; summary of the method: as §4
Staphylococcus aureus [21] = assay: Bactericidal activity against Staphylococcus aureus E19977 assessed as log reduction in cfu at 1.5 mg/liter upto 24 hrs by time-kill study; type: functional; summary of the method: as §3
Staphylococcus aureus [22] = assay: Bactericidal activity against Staphylococcus aureus E19977 assessed as log reduction in cfu at 2 mg/liter after 12 hrs by time-kill study; type: functional; summary of the method: as §3
Staphylococcus aureus [23] = assay: Antibacterial activity against Staphylococcus aureus E19977 infected in NMRI mouse assessed as log reduction in bacterial cfu in peritoneum at 200 mg/kg, sc administered 2 hrs after infection measured after 4 hrs; type: functional, organism-based; design: dose 200 mg/kg; summary of the method: as §4

## CC[C@H]1OC(=O)[C@H](C)[C@@H](O[C@H]2C[C@@](C)(OC)[C@@H](O)[C@H](C)O2)[C@H](C)[C@@H](O[C@@H]2O[C@H](C)C[C@H](N(C)C)[C@H]2O)[C@](C)(O)C[C@@H](C)CN(C)[C@H](C)[C@@H](O)[C@]1(C)O [AZITHROMYCIN]
Staphylococcus aureus [1]
  Activity: inactive
Staphylococcus aureus [2]
  Activity: inactive
Staphylococcus aureus [3]
  Activity: inactive
Staphylococcus aureus [4]
  MIC: 0.5 µg/mL (≈ 0.668 µM)
Staphylococcus aureus [5]
  Activity: inactive
[6]
  Cmax: 1000 ng/mL
Staphylococcus aureus [7]
  Activity: inactive
Serum [8]
  Activity: 50%
[9]
  half-life: 10 h
Staphylococcus aureus [10]
  Activity: inactive
Staphylococcus aureus [11]
  Activity: Active
Staphylococcus aureus [12]
  Activity: inactive
Staphylococcus aureus [13]
  Activity: inactive

## CO/N=C(\C(=O)N[C@@H]1C(=O)N2C(C(=O)O)=C(COC(N)=O)CS[C@H]12)c1ccco1 [CEFUROXIME]
Staphylococcus aureus [1]
  Activity: inactive
[14]
  Cmax: 26000 ng/mL
Staphylococcus aureus [15]
  FC: >2
Staphylococcus aureus [3]
  Activity: inactive
Staphylococcus aureus [4]
  MIC: 2 µg/mL (≈ 4.71 µM)
Serum [16]
  Activity: 30%
Staphylococcus aureus [5]
  Activity: inactive
Staphylococcus aureus [17]
  FC: 2
Staphylococcus aureus [18]
  Activity: inactive
[19]
  half-life: 1.5 h
Staphylococcus aureus [20]
  Activity: Active
Staphylococcus aureus [21]
  FC: 2
Staphylococcus aureus [10]
  Activity: inactive
Staphylococcus aureus [22]
  FC: 2
Staphylococcus aureus [13]
  Activity: inactive
Staphylococcus aureus [23]
  Activity: Active
